Drawing on the array DNA melting data of Ke et al. (doi:10.1101/2024.01.08.574731), this text covers folding enthalpy and Tm for 55 sequences.

Series [1] is described as follows: folding enthalpy; higher = less favourable; fluorescence melt of hairpins on a sequencing array, two-state fit. As to conditions: sodium 0.088 M. The procedure, abridged:
(§1)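 Cy3 signals were normalised both to pre-quench Cy3 and to control constructs. They came from library hairpins carrying annealed Cy3 and quencher oligos on a sequenced MiSeq flow cell, imaged in 50 mM Na-HEPES pH 8.0, 25 mM NaCl, in 2.5 °C steps up to 60 °C. Bootstrapped two-state fits gave melting temperature and folding enthalpy, and four replicates were combined by inverse variance. Fitted temperatures were then raised by 9.35 °C to match UV melts.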

A short description of series [2]: melting temperature; fluorescence melt of hairpins on a sequencing array, two-state fit, raised by 9.35 °C to match UV melts. The conditions noted are these: sodium 0.088 M. The procedure, abridged: as §1

GACGACGAAAGTCTGTC ((((((....))).))): the folding enthalpy in series [1] was -24.4 kcal/mol. For the same sequence, the Tm in series [2] is 51.4 °C.
The matching figures for GACGACGGAAACGCCGTC ((((.((....)).)))): -31.4 kcal/mol and 56.4 °C.
The matching figures for GACGACGGAAACGTCATC ((.((((....)))).)): -15.7 kcal/mol and 38.8 °C.
For GACGAGACGAAAGTCGTC (((..(((....)))))), the folding enthalpy in series [1] was -13.8 kcal/mol. Also, the Tm in series [2] came out at 49 °C.
In the same order, the values of GACGAGCCGAAAGGCGTC (((..(((....)))))) are -8.53 kcal/mol and 42.3 °C.
The matching figures for GACGAGCGAAAGCTGGTC (((.(((....))).))): -31.2 kcal/mol and 54.8 °C.
In the same order, the values of GACGAGCGAAAGCTTGTC (((.(((....))).))) are -36.8 kcal/mol and 61.2 °C.
As to GACGAGGAAACTCGTC ((((((....)))))), the folding enthalpy in series [1] was -41.1 kcal/mol. In addition, in series [2], the Tm was found to be 61.2 °C.
As to GACGATGGAAACACCGTC ((((.((....)).)))), the folding enthalpy in series [1] is -29.6 kcal/mol. Besides, in series [2], the Tm came to 45.4 °C.
GACGATGGAAACATCGCC (.(((((....))))).): in series [1], the folding enthalpy is -17.9 kcal/mol. The Tm in series [2] was found to be 47.3 °C.
In the same order, the values of GACGCACGAAAGTGAGTC (((.(((....))).))) are -40 kcal/mol and 60 °C.
In the same order, the values of GACGCACGAAAGTGGGTC (((.(((....))).))) are -35.3 kcal/mol and 63.9 °C.
The matching figures for GACGCACGAAAGTGGTC (((.(((....)))))): -16.9 kcal/mol and 51.7 °C.
As for GACGCCCGAAAGGGGTC (((.(((....)))))), in series [1], the folding enthalpy is -17.1 kcal/mol. For the same sequence, the Tm in series [2] was 55.6 °C.
The matching figures for GACGCCCGAAAGGGTGTC (((.(((....))).))): -35.5 kcal/mol and 69.3 °C.
With GACGCCGAAAGGCAGGTC ((((((....)))..))), in series [1], the folding enthalpy was -16.2 kcal/mol. Also, in series [2], the Tm is 52.1 °C.
In the same order, the values of GACGCCGAAAGGCAGTC ((((((....))).))) are -18.2 kcal/mol and 63.7 °C.
The matching figures for GACGCCGAAAGGCGGTC ((((((....))).))): -9.77 kcal/mol and 64.9 °C.
In the same order, the values of GACGCCGAAAGGCTTGTC ((((((....)))..))) are -13.5 kcal/mol and 41.1 °C.
Take GACGCCGGAAACGGCATC ((.((((....)))).)): the folding enthalpy in series [1] is -11.4 kcal/mol. Moreover, the Tm in series [2] was found to be 43.4 °C.
The matching figures for GACGCGGGAAACCGCACC (..((((....))))..): -8.05 kcal/mol and 32.2 °C.
The matching figures for GACGCGGGAAACCGCGCC (.(((((....))))).): -11.8 kcal/mol and 55 °C.
In the same order, the values of GACGCTGGAAACAACGCC (.((.((....)).)).) are -12.6 kcal/mol and 28.2 °C.
Regarding GACGGACGAAAGTCGGTC (((.(((....))).))), in series [1], the folding enthalpy is -35.2 kcal/mol. Besides, the Tm in series [2] is 58.1 °C.
As for GACGGAGGAAACTCCACC (..((((....))))..), in series [1], the folding enthalpy is -10.4 kcal/mol. Besides, the Tm in series [2] was found to be 26.4 °C.
Turning to GACGGAGGAAACTCCGTC (((((((....))))))), the folding enthalpy in series [1] was -36.1 kcal/mol. Besides, the Tm in series [2] worked out at 67.8 °C.
The matching figures for GACGGAGGAAACTTCGTC ((((.((....)).)))): -42.1 kcal/mol and 49.6 °C.
In the same order, the values of GACGGCCGAAAGGCAGTC (((.(((....))).))) are -26.2 kcal/mol and 68.8 °C.
The matching figures for GACGGCGAAAGCCAAGTC ((((((....)))..))): -18.5 kcal/mol and 49 °C.
With GACGGCGAAAGCCACGTC ((((((....)))..))), the folding enthalpy in series [1] was -15.3 kcal/mol. Also, the Tm in series [2] is 49.8 °C.
The matching figures for GACGGCGAAAGCCATGTC ((((((....)))..))): -13.3 kcal/mol and 45.2 °C.
The matching figures for GACGGCGAAAGCCCGTC ((((((....))).))): -24.7 kcal/mol and 65.4 °C.
In the same order, the values of GACGGCGAAAGCCGCGTC ((((((....)))..))) are -8.52 kcal/mol and 50.9 °C.
GACGGGAAACCGTC (((((....))))): the folding enthalpy in series [1] was -29 kcal/mol. Further, the Tm in series [2] was 58.6 °C.
The matching figures for GACGGGCCGAAAGGCGTC (((..(((....)))))): -15 kcal/mol and 48.8 °C.
The matching figures for GACGGGCGAAAGCCTGTC (((.(((....))).))): -26.2 kcal/mol and 67.3 °C.
Take GACGGGGGAAACCCCACC (..((((....))))..): the folding enthalpy in series [1] was -7.44 kcal/mol. The Tm in series [2] amounted to 30.3 °C.
The matching figures for GACGGTCCGAAAGGAGTC (((..(((....)))))): -14.2 kcal/mol and 34.2 °C.
The matching figures for GACGGTGGAAACGTCGTC ((((..(....)..)))): -31.6 kcal/mol and 54.8 °C.
The matching figures for GACGTAACGAAAGTTGTC (((..(((....)))))): -25 kcal/mol and 37.5 °C.
With GACGTAGGAAACTACATC ((.((((....)))).)), the folding enthalpy in series [1] was -13.1 kcal/mol. Moreover, the Tm in series [2] amounted to 28.4 °C.
The matching figures for GACGTAGGAAACTACGCC (.(((((....))))).): -16.6 kcal/mol and 43.6 °C.
The matching figures for GACGTCCGAAAGGAAGTC (((.(((....))).))): -34.7 kcal/mol and 54.7 °C.
In the same order, the values of GACGTCCGAAAGGATGTC (((.(((....))).))) are -42.9 kcal/mol and 60.1 °C.
Consider GACGTCGGAAACAACGTC (((((.(....).))))), for which the folding enthalpy in series [1] was -30.5 kcal/mol. Besides, the Tm in series [2] is 45.2 °C.
With GACGTGCGAAAGCAGTC (((.(((....)))))), the folding enthalpy in series [1] is -21.6 kcal/mol. For the same sequence, the Tm in series [2] is 54.9 °C.
In the same order, the values of GACGTTACGAAAGTAGTC (((..(((....)))))) are -27.2 kcal/mol and 44.2 °C.
The matching figures for GACGTTCCGAAAGGAGTC (((..(((....)))))): -17 kcal/mol and 36.6 °C.
On to GACGTTGGAAACAACGCC (.(((((....))))).), for which the folding enthalpy in series [1] is -12.4 kcal/mol. In addition, the Tm in series [2] was 48.8 °C.
In the same order, the values of GACTAAACGAAAGTTGTC (((..(((....)))))) are -19.6 kcal/mol and 34.9 °C.
The matching figures for GACTAAGGAAACCTAGTC (((((.(....).))))): -25.7 kcal/mol and 35.6 °C.
In the same order, the values of GACTACCGAAAGGTTGTC (((.(((....))).))) are -31.3 kcal/mol and 53.1 °C.
GACTACGAAAGTAAGTC ((((((....))).))): the folding enthalpy in series [1] is -29.4 kcal/mol. Also, the Tm in series [2] was 47.1 °C.
The matching figures for GACTACGAAAGTACGTC ((((((....))).))): -25.7 kcal/mol and 43.3 °C.
The matching figures for GACTACGAAAGTAGAGTC ((((((....)))..))): -13.7 kcal/mol and 34.7 °C.
